Experimental data: paper PMC9075506 (RSC Advances, 2019)
Like-named read-outs stand apart in the source and are kept apart here.

Columns and labels:
[1] = Pharmacokinetic study in 6-OHDA-induced PD rats after oral administration; type: in vivo; conditions: rat, plasma
[2] = Pharmacokinetic study in sham rats after oral administration of PLA; type: in vivo; conditions: rat, plasma, 50 mg/kg
[3] = type: in vitro ADME, rat; conditions: n = 3; for Stability, autosampler (20 °C, 4 h), RE: processed rat plasma; for Stability, long-term (−80 °C, 30 d), RE / Stability, short-term (4 °C, 48 h), RE / Stability, three freeze–thaw cycles, RE: rat plasma
Outline: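 Plasma (50 μL) precipitated with methanol/acetonitrile (1:1) containing internal standard (10 ng mL−1), vortexed 3 min, centrifuged 12 000 g for 10 min. Supernatant was run on C18 UFLC with a 0.1% formic acid/acetonitrile gradient at 0.5 mL min−1, detected by positive-ESI MRM. Quantified by analyte/IS peak-area ratio against a 1/x2-weighted linear calibration; accuracy given as RE (%).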

[4] = normal rats, oral administration of PLA, tissue distribution; cited from earlier work
[5] = high QC: spiked 160 ng mL^−1 (PLTR 4000 ng mL^−1)
[6] = low QC: spiked 0.6 ng mL^−1 (PLTR 15 ng mL^−1)
[7] = medium QC: spiked 10 ng mL^−1 (PLTR 250 ng mL^−1)

AUC(0-t) ([1]; 50 mg/kg) | Cmax ([1]; 50 mg/kg) | MRT ([1]; 50 mg/kg) | Tmax ([1]; 50 mg/kg) | half-life ([1]; 50 mg/kg) | Cmax [2] | MRT [2] | Tmax [2] | half-life [2] | Stability, autosampler (20 °C, 4 h), RE [3, 5] | Stability, autosampler (20 °C, 4 h), RE [3, 6] | Stability, autosampler (20 °C, 4 h), RE [3, 7] | Stability, long-term (−80 °C, 30 d), RE [3, 5] | Stability, short-term (4 °C, 48 h), RE [3, 5] | Stability, three freeze–thaw cycles, RE [3, 5] | Stability, long-term (−80 °C, 30 d), RE [3, 6] | Stability, short-term (4 °C, 48 h), RE [3, 6] | Stability, three freeze–thaw cycles, RE [3, 6] | Stability, long-term (−80 °C, 30 d), RE [3, 7] | Stability, short-term (4 °C, 48 h), RE [3, 7] | Structure (SMILES) | further results
136 ± 45.6 ng·h/mL | 123 ± 57.6 ng/mL | 2.43 ± 1.52 h | 0.18 ± 0.09 h | 2.8 ± 1.71 h | 160 ± 120 ng/mL | 3.72 ± 1.3 h | 0.18 ± 0.09 h | 4.16 ± 1.32 h | −9.38% | −2.28% | 7.33% | −6.25% | −8.33% | −4.79% | 0.94% | −3.50% | 4.67% | 6.33% | 10.00% | O=C(/C=C/CCc1ccc2c(c1)OCO2)N1CCCCC1 [PPRA, piperanine] | AUC(0-inf) ([1]; 50 mg/kg): 137 ± 45.3 ng·h/mL; AUC(0-inf) [2]: 230 ± 150 ng·h/mL; AUC(0-t) [2]: 225 ± 155 ng·h/mL; Stability, three freeze–thaw cycles, RE [3, 7]: 7.33%
9700 ± 2670 ng·h/mL | 978 ± 214 ng/mL | 5.99 ± 0.63 h | 4 ± 1.41 h | 3.65 ± 3.45 h | 1000 ± 146 ng/mL | 6.83 ± 0.44 h | 4.8 ± 2.28 h | 3.4 ± 2.15 h | −5.00% | −2.67% | 7.67% | 0.21% | −2.92% | 0.42% | −7.44% | −4.06% | −5.06% | 10.33% | 11.33% | O=C(/C=C/C=C/c1ccc2c(c1)OCO2)N1CCCCC1 [PPR, piperine] | AUC(0-inf) ([1]; 25 mg/kg): 7120 ± 1770 ng·h/mL; AUC(0-t) ([1]; 25 mg/kg): 7110 ± 1770 ng·h/mL; Cmax ([1]; 25 mg/kg): 825 ± 241 ng/mL; MRT ([1]; 25 mg/kg): 6.27 ± 0.56 h; Tmax ([1]; 25 mg/kg): 2.95 ± 2.06 h; half-life ([1]; 25 mg/kg): 2.41 ± 0.34 h; Stability, three freeze–thaw cycles, RE [3, 7]: 9.67%; Crossing of the blood–brain barrier [4]: could cross the blood–brain barrier
242 ± 57.2 ng·h/mL | 97.3 ± 18 ng/mL | 2.98 ± 0.84 h | 0.45 ± 0.21 h | 2.42 ± 1.23 h | 89.1 ± 41.7 ng/mL | 4.6 ± 1.33 h | 0.45 ± 0.11 h | 3.68 ± 1.32 h | −5.63% | −4.78% | 5.33% | −1.04% | −3.75% | 0.63% | −4.78% | −9.22% | −12.61% | 8.00% | 7.33% | CC(C)CNC(=O)/C=C/C=C/c1ccc2c(c1)OCO2 [PPL, piperlonguminine] | AUC(0-inf) ([1]; 50 mg/kg): 245 ± 57.5 ng·h/mL; AUC(0-inf) [2]: 318 ± 123 ng·h/mL; AUC(0-t) [2]: 302 ± 116 ng·h/mL; Stability, three freeze–thaw cycles, RE [3, 7]: 6.67%; Crossing of the blood–brain barrier [4]: could cross the blood–brain barrier
